# According to ChEMBL document CHEMBL4732088, “Identification and optimization of piperlongumine analogues as potential antioxidant and anti-inflammatory agents via activation of Nrf2” (Eur J Med Chem, 2021):
# Activity calls are given as the source filed them. No cut-off for these calls is given here.
# Assays:
# [1] = molecular target: T1, Nuclear factor erythroid 2-related factor 2 (Mus musculus) (UniProt Q60795); assay: Activation of Nrf2 in mouse BV2 cells assessed as decrease in LPS-induced NO production pretreated with compound followed by LPS stimulation after 18 hrs by Griess reagent based assay; assay type: cell-based; conditions: BV-2, filed as activator, dose 5-20 µM
# T1 sequence (whole entry): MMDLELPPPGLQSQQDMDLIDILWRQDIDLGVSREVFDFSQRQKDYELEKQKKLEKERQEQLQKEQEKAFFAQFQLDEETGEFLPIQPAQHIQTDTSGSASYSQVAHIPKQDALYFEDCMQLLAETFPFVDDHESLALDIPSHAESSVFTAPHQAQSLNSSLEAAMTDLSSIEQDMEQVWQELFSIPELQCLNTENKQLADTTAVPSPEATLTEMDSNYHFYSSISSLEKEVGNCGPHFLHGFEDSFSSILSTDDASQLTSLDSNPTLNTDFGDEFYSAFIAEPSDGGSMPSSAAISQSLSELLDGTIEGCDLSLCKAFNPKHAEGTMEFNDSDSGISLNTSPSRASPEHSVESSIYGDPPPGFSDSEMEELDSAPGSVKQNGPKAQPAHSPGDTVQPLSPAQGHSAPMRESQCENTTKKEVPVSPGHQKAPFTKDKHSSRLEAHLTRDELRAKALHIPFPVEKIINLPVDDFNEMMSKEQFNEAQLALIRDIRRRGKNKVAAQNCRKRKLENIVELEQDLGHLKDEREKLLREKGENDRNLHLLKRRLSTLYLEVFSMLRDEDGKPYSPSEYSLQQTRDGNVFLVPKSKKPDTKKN
# Outline: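 BV2 microglia pretreated with compound, then LPS (1µg/mL) for 18 h; NO in medium measured by Griess method; mean ± SD, n = 3.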
# PC-12 [2] = assay: Neuroprotective activity against H2O2-induced cell damage in rat PC12 cells preincubated for 24 hrs followed by H2O2 treatment by MTT assay; assay type: functional, cell-based; conditions: dose 5-20 µM
# Outline: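 PC12 cells pretreated 24 h with compound (5, 10, 20 μM), then H₂O₂ (200 μM) or 6-OHDA (150 μM); viability by MTT; mean ± SD, three independent experiments.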
# PC-12 [3] = assay: Protection against H2O2-induced mitochondrial dysfunction in rat PC12 cells assessed as change in mitochondrial membrane potential at 5 uM pretreated with compound followed by H2O2 addition by JC-1 staining based flow cytometry (reference value: 78.7 %); assay type: functional
# Outline: (§1)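 Mitochondrial membrane potential in PC12 cells pretreated with compound (5, 10, 20 μM), then exposed to H₂O₂ (200 μM) or 6-OHDA (150 μM). JC-1 staining, red-to-green fluorescence shift read by flow cytometry. Mean ± SD, n = 3.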
# PC-12 [4] = assay: Protection against H2O2-induced mitochondrial dysfunction in rat PC12 cells assessed as change in mitochondrial membrane potential at 20 uM pretreated with compound followed by H2O2 addition by JC-1 staining based flow cytometry (reference value: 78.7 %); assay type: functional; outline: as §1
# PC-12 [5] = assay: Protection against H2O2-induced mitochondrial dysfunction in rat PC12 cells assessed as change in mitochondrial membrane potential loss at 20 uM pretreated with compound followed by H2O2 addition by JC-1 staining based flow cytometry (reference value: 21.3 %); assay type: functional; outline: as §1
# PC-12 [6] = assay: Protection against 6-OHDA-induced mitochondrial dysfunction in rat PC12 cells assessed as change in mitochondrial membrane potential loss at 5 uM pretreated with compound followed by 6-OHDA addition by JC-1 staining based flow cytometry (reference value: 26.8 %); assay type: functional; outline: as §1
# PC-12 [7] = assay: Protection against H2O2-induced apoptosis in rat PC12 cells assessed as viable cells at 5 uM incubated for 24 hrs by annexin V FITC/propidium iodide staining based flow cytometry (reference value: 79.3 %); assay type: functional; conditions: read-out: Activity
# PC-12 [8] = assay: Protection against H2O2-induced apoptosis in rat PC12 cells assessed as necrotic cells at 5 uM incubated for 24 hrs by annexin V FITC/propidium iodide staining based flow cytometry (reference value: 0.6 %); assay type: functional
# PC-12 [9] = assay: Protection against H2O2-induced apoptosis in rat PC12 cells assessed as viable cells at 20 uM incubated for 24 hrs by annexin V FITC/propidium iodide staining based flow cytometry (reference value: 79.3 %); assay type: functional; conditions: read-out: Activity
# PC-12 [10] = assay: Protection against 6-OHDA-induced apoptosis in rat PC12 cells assessed as late apoptotic cells at 5 uM incubated for 24 hrs by annexin V FITC/propidium iodide staining based flow cytometry (reference value: 7.6 %); assay type: functional
# [11] = molecular target: T2, Nuclear factor erythroid 2-related factor 2 (Rattus norvegicus) (UniProt O54968); assay: Activation of Nrf2 in rat PC12 cells assessed as increase in TrxR1 protein level after 24 hrs by Western blot analysis; assay type: cell-based; conditions: PC-12, filed as activator, dose 5-20 µM
# T2 sequence (whole entry): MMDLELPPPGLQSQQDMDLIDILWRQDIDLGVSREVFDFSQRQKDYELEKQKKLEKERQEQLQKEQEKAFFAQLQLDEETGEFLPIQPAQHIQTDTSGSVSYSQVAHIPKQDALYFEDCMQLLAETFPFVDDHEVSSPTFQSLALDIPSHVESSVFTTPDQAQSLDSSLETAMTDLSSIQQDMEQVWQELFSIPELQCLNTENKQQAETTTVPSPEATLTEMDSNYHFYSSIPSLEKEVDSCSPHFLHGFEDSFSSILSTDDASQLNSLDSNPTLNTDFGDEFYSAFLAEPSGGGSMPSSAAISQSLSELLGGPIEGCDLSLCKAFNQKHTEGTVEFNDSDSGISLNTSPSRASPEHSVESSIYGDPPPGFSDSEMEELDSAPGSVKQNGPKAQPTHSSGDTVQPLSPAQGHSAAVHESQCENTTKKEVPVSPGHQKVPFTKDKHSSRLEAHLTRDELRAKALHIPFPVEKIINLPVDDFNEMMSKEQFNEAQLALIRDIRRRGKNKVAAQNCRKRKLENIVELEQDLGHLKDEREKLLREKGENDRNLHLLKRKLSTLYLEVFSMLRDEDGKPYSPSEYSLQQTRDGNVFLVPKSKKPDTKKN
# Outline: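 PC12 cells treated with compound for 24 h at rising concentrations; NQO1, HO-1, TrxR1, GCLM, GCLC protein detected by Western blot.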
# [12] = Antioxidant activity assessed as DPPH radical scavenging activity; assay type: functional
# [13] = molecular target: T2, Nuclear factor erythroid 2-related factor 2 (Rattus norvegicus); assay: Induction of Nrf2 translocation from cytoplasm to nucleus in rat PC12 cells at 20 uM after 6 hrs by Western blot analysis; assay type: cell-based; conditions: PC-12, filed as activator
# Outline: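 PC12 cells given compound; nuclear and cytoplasmic fractions probed for Nrf2 by Western blot across a time course up to and beyond 6 h.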
# BV-2 = assay: Antiinflammatory activity in mouse BV2 cells transfected with control siRNA assessed as inhibition of LPS-induced IL-6 production at 20 uM pretreated with compound followed by LPS stimulation for 18 hrs
# PC-12 [14] = assay: Neuroprotective activity against 6-OHDA-induced apoptosis in rat PC12 cells assessed as reduction in apoptotic nuclei at 5 to 20 uM pretreated with compound followed by Hoechst 33342 staining based fluorescence microscopy analysis; conditions: dose 5-20 µM
compound,measurement,setting,value
CCN(C)C(=O)N1CCN(C(=O)/C=C/c2ccc(F)cc2)C1=O,Activity,[1],Dose-dependent effect
same,Activity,PC-12 [2],Dose-dependent effect
same,Activity,PC-12 [3],86.7%
same,Activity,PC-12 [4],92.8%
same,Activity,PC-12 [5],7.2%
same,Activity,PC-12 [6],20.5%
same,viability at 5 µM,PC-12 [7],84.1%
same,Activity,PC-12 [8],0.9%
same,viability at 20 µM,PC-12 [9],93.7%
same,Activity,PC-12 [10],6.4%
same,Activity,[11],Dose-dependent effect
same,Activity,[12],inactive
same,Activity,[13],Active
same,Activity,BV-2,Active
same,Activity,PC-12 [14],Active
